Usually inhibition stands for the drop in the measured response relative to a control, in per cent.

A short description of assay [1]: inhibitors of TNFa-induced NFkB p65 translocation, primary screen, imaging, HUVEC, MLSMR starter and 10KST1 sets (AID 438;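 active = inhibition above 20% together with a positive visual image hit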;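 note: compound added about 3h40 before a 20 min TNFalpha stimulation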;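 for inhibition: signal is the nuclear over cytoplasmic p65 intensity ratio per well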). The conditions noted are these: HUVEC TNFa-induced p65 nuclear translocation; cell count: measured here: nuclei count (cytotoxicity indicator), at 2.08 µM; inhibition: at 2 µM, stronger effect = higher value, 0% TNFa-plus-vehicle, 100% no-TNFa wells.
A short description of assay [2]: endothelial E-selectin expression blockers – imaging, HUVEC, immunofluorescence, MLSMR starter and 10KST1 sets, primary screen (AID 487;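 active = visually confirmed hit in the image check and inhibition above 20%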;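 for inhibition: signal is fraction of cell area covered by stained E-selectin grains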;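 for nuclei count: 100% = median nuclei count of all wells on the same plate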). The conditions noted are these: HUVEC TNFalpha-induced E-selectin immunofluorescence imaging, at 2 µM; inhibition: stronger effect = higher value; nuclei count: measured here: cell number, toxicity.
Assay [3] can be described thus: Primary imaging screen for DUSP6 inhibitors that restore phospho-Erk in transfected HeLa cells, chemical complementation (AID 609;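 active = compounds giving at least 50% inhibition in the cell-based MKP-3 phosphatase rescue imaging test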;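 for inhibition: phospho-Erk level distribution per well compared with pooled transfected vehicle control wells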). The settings on record: HeLa MKP-3 transfected, phospho-Erk imaging KS statistic, at 10 µM, cells stimulated with TPA for 15 min.
The target of assay [4] is Dual specificity protein phosphatase 6 (Homo sapiens) (UniProt Q16828). The assay is described as above. The conditions noted are these: HeLa MKP-3 transfected, phospho-Erk imaging KS statistic; at 10 µM; stronger effect = higher value; cells stimulated with TPA for 15 min.
Sequence of Dual specificity protein phosphatase 6 (Homo sapiens) (Q16828 whole entry, looked up): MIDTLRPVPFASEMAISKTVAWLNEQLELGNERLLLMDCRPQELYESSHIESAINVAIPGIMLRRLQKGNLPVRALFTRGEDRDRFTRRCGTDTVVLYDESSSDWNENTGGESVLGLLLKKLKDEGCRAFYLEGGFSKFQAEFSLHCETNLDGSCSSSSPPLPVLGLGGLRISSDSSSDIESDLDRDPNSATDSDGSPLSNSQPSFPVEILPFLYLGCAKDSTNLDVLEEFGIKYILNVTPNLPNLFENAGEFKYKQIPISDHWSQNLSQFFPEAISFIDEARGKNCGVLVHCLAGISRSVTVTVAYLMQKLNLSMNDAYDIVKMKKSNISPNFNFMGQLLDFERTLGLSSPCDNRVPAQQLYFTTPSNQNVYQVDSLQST
Assay [5] deals with Voltage-gated potassium channel subunit beta-2 (Rattus norvegicus) (UniProt P62483). Description: inhibitors of rat Kvbeta2 reductase activity – biochemical, NADPH fluorescence, primary screen (AID 622).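 Note: slope of raw intensity against log time taken from 70 to 1610 s.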 The settings on record: recombinant KvBeta, 4-cyanobenzaldehyde reduction, at 10 µM, stronger effect = higher value.
Sequence of Voltage-gated potassium channel subunit beta-2 (Rattus norvegicus) (P62483 whole entry, looked up): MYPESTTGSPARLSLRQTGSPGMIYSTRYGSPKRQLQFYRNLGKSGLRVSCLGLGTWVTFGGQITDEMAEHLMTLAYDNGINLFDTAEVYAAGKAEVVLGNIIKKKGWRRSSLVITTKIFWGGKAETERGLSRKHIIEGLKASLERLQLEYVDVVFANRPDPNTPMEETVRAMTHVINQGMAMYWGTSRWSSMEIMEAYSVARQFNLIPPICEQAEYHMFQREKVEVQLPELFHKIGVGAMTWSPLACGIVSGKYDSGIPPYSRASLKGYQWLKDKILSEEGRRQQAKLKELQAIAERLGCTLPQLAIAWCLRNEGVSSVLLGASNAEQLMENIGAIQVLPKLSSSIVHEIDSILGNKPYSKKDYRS
Assay [6] has the same target. Description: enhancers of rat Kvbeta2 NADPH turnover – biochemical, NADPH fluorescence, primary screen (AID 623;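 active = NADPH fluorescence slope more negative than the mean of all samples by about 3 SD, 99.7% confidence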;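 note: fluorescence intensity change per second fitted from 20 to 320 s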). The conditions noted are these: Recombinant KvBeta, NADPH fluorescence decrease slope, 10 min; at 10 µM; stronger effect = lower value.
The target in assay [7] is Muscarinic acetylcholine receptor M4 (Homo sapiens) (UniProt P08173). As to the kind of experiment: M4-linked GIRK flux change, two-sided – cell-based, HEK293 M4/GIRK, thallium flux, BTC-AM, M4 allosteric agonist project, primary screen (AID 625;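 active = fluorescence slope after compound addition differing from the mean of all tested samples at 99.7% confidence, mostly higher but some lower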;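 note: thallium influx through GIRK channels coupled to M4 in HEK293 cells with BTC-AM dye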). The settings on record: at 10 µM, actives lie on both sides. The essentials:
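Material: HEK293 cells with M4 receptor and GIRK channels; Times: cells overnight at 37 °C, BTC-AM loading 1 h, reads 2 min total; Technique: kinetic BTC-AM fluorescence sampled at 1 Hz, 10 s pre-addition baseline; Read-out basis: slope over 15–24 s of trace normalized to starting intensity; Controls: carbachol positive, DMSO negative.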

A short description of assay [8]: inhibitors of larval lipid processing in zebrafish, primary screen, whole organism, PED6 fluorescence, gall bladder and intestine (AID 686;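 active = a full or partial loss of lipid-probe fluorescence in the fish gall bladder, intestine or both, judged by eye; inactive = no fluorescence loss, or compound toxic to the fish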;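 note: larvae 5 to 7 days old with five fish per well; signal comes from phospholipase A2 cleavage of quenched PED6 carried via bile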). The settings on record: Zebrafish larvae PED6 lipid processing, fluorescence scoring; screened at 20 µM (by protocol). The method in brief: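 Incubation: overnight exposure of larvae to compound plus PED6 / Test system: live zebrafish larvae aged 5-7 days, whole organism / Amount: 5 larvae per well / Read-out basis: visual per-well fluorescence inhibition score / Signal: visual fluorescence microscopy scoring of gall bladder, gut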

Assay [9] can be described thus: loss of swimming-algae plug formation – whole organism, Chlamydomonas reinhardtii, WT vs cilia-less mutant, absorbance, 96-well, primary screen (AID 463189;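 active = inhibition at or above 50% relative to wild type and mutant plate controls; inactive = inhibition below 50%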;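 note: 0% = wild type cc124 cells in DMSO and 100% = ciliumless bld1 mutant cells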). The settings on record: Chlamydomonas reinhardtii gravitaxis, OD600 absorbance, 2 days; at 10 µM; stronger effect = higher value.
The mark [10] stands for this setting: measured here: cell density z-score.
[11] abbreviates: measured here: nuclear c-Myc green intensity z-score.
The mark [12] stands for this setting: measured here: nuclear pErk red intensity z-score, stronger effect = higher value.

Activity calls are given as the source filed them.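 Rule for the calls, unless noted: active = fluorescence slope higher than the sample average by over 3 SD (cut at about -0.22 in these data, passing the limit was not always enough); inactive = the rest.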

Sequence of Muscarinic acetylcholine receptor M4 (Homo sapiens) (P08173 whole entry, looked up): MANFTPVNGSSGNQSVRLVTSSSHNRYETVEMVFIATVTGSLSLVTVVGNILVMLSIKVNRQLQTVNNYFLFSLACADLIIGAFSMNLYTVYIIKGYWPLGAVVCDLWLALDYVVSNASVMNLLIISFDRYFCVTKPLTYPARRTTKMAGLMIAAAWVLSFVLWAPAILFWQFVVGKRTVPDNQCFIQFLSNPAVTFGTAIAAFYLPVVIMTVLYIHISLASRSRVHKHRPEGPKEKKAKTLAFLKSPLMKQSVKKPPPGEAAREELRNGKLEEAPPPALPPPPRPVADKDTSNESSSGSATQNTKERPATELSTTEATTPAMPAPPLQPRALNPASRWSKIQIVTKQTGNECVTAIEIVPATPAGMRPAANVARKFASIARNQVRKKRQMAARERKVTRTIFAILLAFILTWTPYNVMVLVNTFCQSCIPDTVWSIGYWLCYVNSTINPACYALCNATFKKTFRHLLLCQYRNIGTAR

On to `C=CCOc1ccc(/C(O)=C2/C(=O)C(=O)N(CCCN3CCOCC3)C2c2ccccc2)cc1` (stereo unspecified), for which, in assay [1], the cell count was 400. The inhibition in assay [1] was -4.5% (inactive); in assay [2] it was -152% (inactive); in assay [4], 7.73% (inactive); in assay [9] it was 3.35% (inactive). This compound had a nuclei count in assay [2] of 142%. In addition, the figures for the z-score in [3] (setting [10]), in assay [3] (setting [11]) and in assay [3] (setting [12]) were 0.832, -1.64 and 0.377, respectively. Also, the values for the fluorescence slope in [5] and in [7] were -0.44 (inactive) and 0.00439 (inactive), respectively. The NADPH fluorescence slope in assay [6] is -0.000122 (inactive). Also, the call in assay [8] was inactive.
`N#Cc1nc(COc2ccccc2)oc1N1CCCC1`: in [1], the cell count is 463. The inhibition was -4.6% (inactive) in [1], -281% (inactive) in [2], 4.37% (inactive) in assay [4] and -0.28% (inactive) in assay [9]. The nuclei count in [2] stood at 164%. Also, the results for the z-score in assay [3] (setting [10]), in assay [3] (setting [11]) and in assay [3] (setting [12]) were -0.447, 1.68 and 0.969, respectively. Besides, the fluorescence slope in [5] was -0.42 (inactive); in assay [7] it was 0.00421 (inactive). Besides, the NADPH fluorescence slope in assay [6] was -4.6e-05 (inactive). The result in assay [8] was inactive.
Regarding `CCOC(=O)C1CCN(c2ncnc3c2cnn3-c2ccc(OC)cc2)CC1`, the cell count in assay [1] was determined as 680. The inhibition in assay [1] is -2.1% (inactive); in [2], -138% (inactive); in assay [4], 13.4% (inactive); in [9], -3.46% (inactive). The compound further had a nuclei count in [2] of 191%. Besides, the z-score was 0.032 in assay [3] (setting [10]), -0.586 in [3] (setting [11]) and 0.421 in assay [3] (setting [12]). The fluorescence slope is -0.405 (inactive) in assay [5] and 0.00612 (inactive) in assay [7]. The NADPH fluorescence slope in assay [6] was -3.9e-05 (inactive). For the same compound, the call in assay [8] was inactive.
With `CCCSc1nc(O)c(C2OC(=O)c3c2ccc(OC)c3OC)c(=O)n1C` (stereo unspecified), in assay [1], the cell count was 560. The inhibition is -1.3% (inactive) in [1], 29.6% (inactive) in [2], 7.93% (inactive) in assay [4] and 12.4% (inactive) in [9]. Also, in [2], the nuclei count stood at 143%. Also, the values for the z-score in assay [3] (setting [10]), in assay [3] (setting [11]) and in assay [3] (setting [12]) were 0.566, -0.178 and 0.157, respectively. The fluorescence slope is -0.415 (inactive) in [5] and 0.00648 (inactive) in assay [7]. The NADPH fluorescence slope in assay [6] was -3.7e-05 (inactive). In addition, the call in assay [8] was inactive.
As for `CCCCN1C(=O)C(O)=C(C(C)=O)C1c1ccc(OC)cc1OC` (stereo unspecified), in assay [1], the cell count worked out at 479. Further, the inhibition in assay [1] was -4.2% (inactive); in assay [2], -323% (inactive); in assay [4] it was -7.28% (inactive); in [9], -3.96% (inactive). This compound also yielded a nuclei count in assay [2] of 189%. Further, the z-score was 0.403 in [3] (setting [10]), -0.372 in assay [3] (setting [11]) and 1.98 in assay [3] (setting [12]). For the same compound, the fluorescence slope in assay [5] is -0.464 (inactive); in assay [7] it was 0.00466 (inactive). Also, in assay [6], the NADPH fluorescence slope was -4.3e-05 (inactive). Moreover, the result in assay [8] was inactive.
Take `CCCCCSc1nc(N2CCOCC2)c2c(c1C#N)CC(C)(C)OC2`: in assay [1], the cell count amounted to 527. Further, the inhibition in assay [1] was -4.1% (inactive); in assay [2], 47.4% (inactive); in assay [4], -11.4% (inactive); in assay [9] it was 16.6% (inactive). Besides, in assay [2], the nuclei count was 82.5%. In addition, the z-score in assay [3] (setting [10]) is -0.00236; in assay [3] (setting [11]), 0.148; in assay [3] (setting [12]), -1.7. Moreover, the figures for the fluorescence slope in assay [5] and in assay [7] were -0.426 (inactive) and 0.00771 (inactive), respectively. Besides, the NADPH fluorescence slope in [6] is 1.5e-05 (inactive). The outcome in assay [8] was inactive.
With `CC(C)(C)C1=Nn2c(nnc2C2CCCCC2)SC1`, in assay [1], the cell count was found to be 802. In addition, the inhibition in assay [1] was -5.9% (inactive); in [2], -150% (inactive); in [4], 2.46% (inactive); in [9] it was 3.81% (inactive). Besides, the nuclei count in [2] came to 189%. Moreover, the figures for the z-score in assay [3] (setting [10]), in assay [3] (setting [11]) and in assay [3] (setting [12]) were 0.781, 1.46 and 0.611, respectively. Also, the fluorescence slope is -0.452 (inactive) in [5] and 0.00451 (inactive) in assay [7]. In [6], the NADPH fluorescence slope is -7.5e-05 (inactive). Also, the compound was classed as inactive in assay [8].
Take `CC1(C(=O)CSc2ncn[nH]2)CCC(=O)O1` (stereo unspecified): in [1], the cell count is 643. Besides, the inhibition in assay [1] was 19.2% (inactive); in [2], 21.4% (inactive); in assay [4] it was 7.21% (inactive); in assay [9], 29.1% (inactive). Further, in assay [2], the nuclei count was found to be 93.2%. The z-score in [3] (setting [10]) was -1.6; in assay [3] (setting [11]), 1.61; in assay [3] (setting [12]) it was 0.596. In addition, the fluorescence slope in assay [5] is -0.544 (inactive); in [7], 0.00624 (inactive). In addition, in assay [6], the NADPH fluorescence slope is -5.7e-05 (inactive). Further, in [8], the call was inactive.
With `O=C(NCc1ccccc1)C1C(=O)N(Cc2ccccc2)C(=O)C1C1(O)CCCC1` (stereo unspecified), in assay [1], the cell count came out at 653. Moreover, the inhibition in assay [1] was -2.4% (inactive); in assay [2], -17.9% (inactive); in assay [4], -13.3% (inactive); in [9], -5.5% (inactive). The nuclei count in [2] worked out at 108%. In addition, the values for the z-score in [3] (setting [10]), in assay [3] (setting [11]) and in assay [3] (setting [12]) were -0.94, 0.675 and 0.754, respectively. For the same compound, the fluorescence slope was -0.508 (inactive) in assay [5] and 0.00572 (inactive) in assay [7]. In addition, the NADPH fluorescence slope in assay [6] was -2.1e-05 (inactive). Moreover, the compound was called inactive in assay [8].
On to `Cc1nn(CCO)c2c1C(=O)CCC2`, for which the cell count in assay [1] was determined as 514. For the same compound, the inhibition in [1] is -5.8% (inactive); in assay [2], -16.6% (inactive); in assay [4], 5.95% (inactive); in assay [9], -6.32% (inactive). The nuclei count in [2] was determined as 166%. For the same compound, the z-score in [3] (setting [10]) is 1.33; in assay [3] (setting [11]), -0.18; in [3] (setting [12]), -0.238. Also, the fluorescence slope in assay [5] is -0.382 (inactive); in assay [7] it was 0.00488 (inactive). For the same compound, the NADPH fluorescence slope in assay [6] is -2.1e-05 (inactive). Also, in assay [8], the call was inactive.
`O=C(O)c1ccnc(C(=O)O)c1`: the cell count in assay [1] is 585. Besides, the inhibition in [1] was -4.6% (inactive); in assay [2], -82% (inactive); in assay [4], -4.59% (inactive); in assay [9], 24.1% (inactive). In addition, the nuclei count in assay [2] turned out to be 145%. The z-score in assay [3] (setting [10]) turned out to be 0.403; in [3] (setting [11]), 0.277; in assay [3] (setting [12]), 1. Moreover, the fluorescence slope was -0.434 (inactive) in [5] and 0.00626 (inactive) in assay [7]. In assay [6], the NADPH fluorescence slope is -0.000101 (inactive). Also, the compound was called inactive in assay [8].
Consider `N#Cc1c(NCCN)nc(NCc2ccccc2)c2c1CCN(Cc1ccccc1)C2`, for which the cell count in assay [1] was found to be 566. Besides, the inhibition in [1] was 3% (inactive); in assay [2], -151% (inactive); in assay [4], 3.42% (inactive); in assay [9], 15.7% (inactive). The compound also gave a nuclei count in [2] of 145%. Besides, the z-score in assay [3] (setting [10]) was 0.625; in [3] (setting [11]), -0.717; in [3] (setting [12]), 1.05. In addition, the fluorescence slope in assay [5] was -0.466 (inactive); in assay [7], 0.00448 (inactive). The NADPH fluorescence slope in assay [6] was -8.7e-06 (inactive). Moreover, the outcome in [8] is “active; weak signal in gallbladder and intestine”.

Source of the values: PubChem BioAssay.
